Screens deposited in PubChem by several laboratories.
Thrombin inh: human alpha-thrombin inhibitors, primary screen, counter-screen for coagulation protease inhibitor project, biochemical, 1536-well, fluorogenic AMC substrate. Boc-VPR-AMC fluorogenic substrate cleavage. inhibition, % at 5 µM. AID 1046, 2008. hit rate 0.26% among 220,000. Prothrombin (Homo sapiens), P00734;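 active = inhibition at or above 40%; inactive = inhibition below 40%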;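 note: 0% = enzyme with no compound and 100% = wells without enzyme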
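Material: Human alpha-thrombin protein | Buffer or medium: pH 7.5 Tris-saline with Tween 20 | Reagent: Boc-VPR-AMC substrate, 15 µM final | Schedule: Reaction at ambient temperature | Detection: AMC fluorescence at 355 nm excitation and 460 nm emission | Evaluation: Percent inhibition scaled between no-compound controls and no-enzyme blanks | Controls: no-compound enzyme wells and no-enzyme blanks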
FXIIa inh 1536: human FXIIa protease inhibitors, primary screen, biochemical, 1536-well. Coagulation factor XII (Homo sapiens), P00748. AID 800, 2007. inhibition, % at 5 µM. purified FXIIa, Boc-QGR-AMC fluorogenic substrate, 2 h. hit rate 0.3% among 220,000; in the data active = inhibition above about 40%;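 note: 0% = enzyme with no compound and 100% = blank without enzyme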
Target sequence (P00748 20-372 limits assumed): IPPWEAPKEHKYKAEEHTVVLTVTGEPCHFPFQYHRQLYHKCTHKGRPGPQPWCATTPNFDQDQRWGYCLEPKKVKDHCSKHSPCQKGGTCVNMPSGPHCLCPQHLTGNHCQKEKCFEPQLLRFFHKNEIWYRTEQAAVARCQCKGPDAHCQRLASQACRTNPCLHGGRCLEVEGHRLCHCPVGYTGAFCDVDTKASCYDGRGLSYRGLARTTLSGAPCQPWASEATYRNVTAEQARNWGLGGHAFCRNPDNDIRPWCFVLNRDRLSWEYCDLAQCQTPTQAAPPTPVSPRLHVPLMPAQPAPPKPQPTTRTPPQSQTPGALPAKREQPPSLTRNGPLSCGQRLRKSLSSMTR
Target sequence (P00748 373-615 limits assumed): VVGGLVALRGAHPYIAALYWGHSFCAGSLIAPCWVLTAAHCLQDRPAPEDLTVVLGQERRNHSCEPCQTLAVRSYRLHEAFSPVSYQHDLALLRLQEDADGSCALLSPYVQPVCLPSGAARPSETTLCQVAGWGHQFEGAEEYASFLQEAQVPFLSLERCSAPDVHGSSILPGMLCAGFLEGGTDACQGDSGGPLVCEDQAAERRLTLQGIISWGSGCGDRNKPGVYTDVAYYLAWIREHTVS
Furin inhibitor: human furin inhibitors, primary screen, biochemical, fluorescence intensity; P09958; AID 463115, 2010; inhibition, % at 20 µM or 30 µM; hit rate 0.061% among 220,000; purified furin, fluorogenic substrate cleavage; in the data active = inhibition above about 25%
hK5 inh: human KLK5 protease inhibitors, primary screen, biochemical, 1536-well; Kallikrein-5 (Homo sapiens), Q9Y337; recombinant hK5, fluorogenic AMC substrate cleavage; inhibition, % at 5 µM; hit rate 0.59% among 210,000; AID 873, 2007;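 active = inhibition of 40% or more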;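 note: 0% = enzyme controls without compound and 100% = no-enzyme blanks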
Calpain2 inh: inhibitors of pig calpain II, primary screen, biochemical, fluorogenic peptide substrate, 1536-well. purified calpain II, 30 min. inhibition, % at 16 µM. hit rate 0.37% among 220,000;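 active = inhibition above about 50%, limit read from the data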
FXIa inh 1536: human FXIa protease inhibitors, primary screen, biochemical, 1536-well; Coagulation factor XI (Homo sapiens), P03951; purified FXIa, Boc-Glu-Ala-Arg-AMC fluorogenic substrate; inhibition, % at 5 µM; hit rate 0.14% among 220,000;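 active = inhibition of at least 40%; inactive = inhibition below 40%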;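 note: fluorescence of freed AMC excited at 355 nm; 0% = enzyme without compound and 100% = no enzyme blank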
* hit, by the source's call; nt = no result shown. In the library only some 1.4% were active in any assay of this set; here they are far more common.

SMILES | Thrombin inh | FXIIa inh 1536 | Furin inhibitor | hK5 inh | Calpain2 inh | FXIa inh 1536
O=C(Nc1ccc(F)cc1)C(=O)c1c(O)[nH]c2ccc([N+](=O)[O-])cc12 | 2 | 10 | -15 | 0 | 57* | 4
C/C(=N\NC(=O)c1ccco1)c1ccc(NC(=O)c2cccs2)cc1 | -3 | 10 | -15 | -11 | 16 | 9
CC(C)N(C)CCOC(=O)/C=C/c1ccccc1 | 6 | 15 | -16 | 41* | 22 | -4
CCC1CCCCN1C(=S)Nc1cccc(S(=O)(=O)N(C)C)c1 (stereo unspecified) | -2 | 7 | -27 | 49* | 0 | 0
O=C(Nc1ccc(F)cc1)C1CCN(c2nnnn2-c2ccccc2)CC1 | 4 | 15 | -25 | -14 | -49 | -5
Cc1c(C(=O)N/N=C/c2ccc(O)c(Br)c2)sc(N)c1C#N | -2 | -1 | -25 | -2 | -21 | 5
CCOC(=O)c1c(NC(=O)COc2ncnc3ccccc23)sc(C)c1CC | 34 | 24 | -4 | 69* | 35 | 3
CCCNC(=O)N1CCN(c2ncccn2)CC1 | 24 | 19 | -23 | 61* | 20 | 17
O=C(CCNc1ccccc1)c1cccc([N+](=O)[O-])c1 | 2 | 14 | -3 | -7 | 51* | 9
O=C(c1ccco1)N1CCN(C(=O)N2c3ccccc3Sc3ccccc32)CC1 | 104* | 5 | -17 | 43* | 4 | 10
COc1cc(CNC(C)(C)CO)cc(Br)c1OCc1ccc(Cl)cc1 | -5 | 18 | -4 | -16 | -3 | 13
Cc1[nH]c(=O)[nH]c(=O)c1/C=N/NC(=O)[C@@H](N)CC(C)C | 3 | 45* | 2 | 21 | 11 | 31
O=S(=O)(c1ccccc1)N1CCN(c2nnnn2-c2ccccc2)CC1 | 16 | 31 | -23 | 63* | 9 | 4
CCc1nnc(NC(=O)c2cccc(C(=O)Nc3nnc(CC)s3)n2)s1 | -1 | 4 | -11 | -78 | 9 | 8
CC1(C)CC(N2CCCCC2)=CC(=[N+]2CCCCC2)C1 | 18 | 7 | 15 | 2 | 33 | 0
N/N=C1\CCCc2nonc21 | -9 | 3 | -14 | 0 | 2 | -5
Cc1ccc2nc(NC(=O)CSCC(=O)OCC(=O)c3ccccc3)sc2c1 | 93* | 10 | -27 | -11 | -15 | 10
CC(C)CC(=O)NC(=S)Nc1ccccc1N1CCCC1 | -7 | -1 | -1 | 26 | 27 | -16
O=C(Nc1ccccc1Cl)c1ccc(-n2cccn2)c([N+](=O)[O-])c1 | 1 | 10 | -16 | 4 | -25 | 1
CC(C)Oc1ccc(N2CC(C(=O)NC3=NCCS3)CC2=O)cc1 (stereo unspecified) | 41* | 29 | -11 | 18 | 20 | 30
CCSc1nnc(-c2cnn(-c3ccccc3)c2-n2cccc2)n1C | -7 | 9 | -9 | 4 | -18 | 0
C=C(C)CC1N(c2cccc(OC)c2)C(=O)C2C(C(=O)O)C3C=CC21O3 (stereo unspecified) | -4 | -4 | -10 | 45* | -10 | -8
CCC(C)NC(=O)Cn1nc(C(F)(F)F)c2c1CCCC2 (stereo unspecified) | -1 | 12 | -13 | -10 | 10 | 6
CCOC(=O)N1CCN(C(=O)c2ccccc2NC(=O)c2ccc(Br)cc2)CC1 | -5 | -1 | -12 | -9 | 0 | -7
CC(=O)c1ccccc1OCCOc1ncnc2sccc12 | -6 | 0 | -24 | -6 | -11 | -4
C/C(=N\NC(=S)NC1CCCCC1)c1ccc(OC(F)F)cc1OC(F)F | -4 | 9 | -12 | 7 | 54* | 0
